Test results from ChEMBL document CHEMBL4665884, “Structural Insights into the Recognition of Mono- and Diacetylated Histones by the ATAD2B Bromodomain” (J Med Chem, 2020).

What was measured:
[1] = Binding affinity to N-terminal GST tagged human ATAD2B Y1037A mutant expressed in Escherichia coli by ITC analysis
In short: (§1)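 GST tag removed by PreScission cleavage after glutathione-resin capture. Protein and peptides were dialyzed into 20 mM NaH2PO4 pH 7.0, 150 mM NaCl. Peptide dilution heats were subtracted. KD is the mean ± SD of triplicates; non-binders were run in duplicate.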

[2] = target: T1, ATPase family AAA domain-containing protein 2B (Homo sapiens, UniProt Q9ULI0); experiment: Binding affinity to N-terminal GST tagged human ATAD2B (953-1085 residues) expressed in Escherichia coli by ITC analysis; in short: as §1
T1 sequence (Q9ULI0 whole entry): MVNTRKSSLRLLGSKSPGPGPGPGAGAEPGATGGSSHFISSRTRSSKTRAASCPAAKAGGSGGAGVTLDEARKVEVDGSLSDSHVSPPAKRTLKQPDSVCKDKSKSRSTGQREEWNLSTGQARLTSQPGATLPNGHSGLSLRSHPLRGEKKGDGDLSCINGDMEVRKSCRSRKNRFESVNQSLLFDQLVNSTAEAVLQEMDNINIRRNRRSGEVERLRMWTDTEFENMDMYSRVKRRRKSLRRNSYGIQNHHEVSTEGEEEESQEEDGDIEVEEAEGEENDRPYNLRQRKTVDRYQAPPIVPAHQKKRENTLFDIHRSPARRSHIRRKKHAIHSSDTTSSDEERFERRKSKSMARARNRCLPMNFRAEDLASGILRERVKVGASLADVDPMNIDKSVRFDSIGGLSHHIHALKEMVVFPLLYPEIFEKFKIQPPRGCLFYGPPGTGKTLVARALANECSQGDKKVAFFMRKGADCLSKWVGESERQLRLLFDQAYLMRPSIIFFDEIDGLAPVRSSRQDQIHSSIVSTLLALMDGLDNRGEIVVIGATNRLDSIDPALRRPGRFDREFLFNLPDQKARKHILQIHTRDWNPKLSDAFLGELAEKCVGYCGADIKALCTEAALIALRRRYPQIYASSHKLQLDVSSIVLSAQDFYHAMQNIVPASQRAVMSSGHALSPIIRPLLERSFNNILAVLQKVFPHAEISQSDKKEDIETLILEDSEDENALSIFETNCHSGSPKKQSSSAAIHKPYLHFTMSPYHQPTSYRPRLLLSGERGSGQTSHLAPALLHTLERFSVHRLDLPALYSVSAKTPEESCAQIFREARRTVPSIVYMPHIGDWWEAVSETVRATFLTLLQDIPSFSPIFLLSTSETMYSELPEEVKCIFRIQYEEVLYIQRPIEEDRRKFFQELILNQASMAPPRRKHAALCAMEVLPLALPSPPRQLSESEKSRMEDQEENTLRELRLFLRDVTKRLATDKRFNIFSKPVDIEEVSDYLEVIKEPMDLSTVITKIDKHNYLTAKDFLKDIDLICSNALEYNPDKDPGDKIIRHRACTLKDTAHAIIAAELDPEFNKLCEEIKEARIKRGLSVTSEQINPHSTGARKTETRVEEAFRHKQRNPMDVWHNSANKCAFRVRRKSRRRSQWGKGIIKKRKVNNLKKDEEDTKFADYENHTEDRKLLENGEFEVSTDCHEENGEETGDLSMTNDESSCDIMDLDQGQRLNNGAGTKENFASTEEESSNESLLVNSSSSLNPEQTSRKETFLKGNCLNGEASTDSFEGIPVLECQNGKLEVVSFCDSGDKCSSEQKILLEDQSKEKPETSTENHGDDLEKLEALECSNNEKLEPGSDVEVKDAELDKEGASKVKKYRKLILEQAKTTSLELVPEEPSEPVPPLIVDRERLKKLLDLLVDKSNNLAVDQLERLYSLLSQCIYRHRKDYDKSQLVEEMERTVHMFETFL

[3] = Binding affinity to N-terminal GST tagged human ATAD2B Y995A mutant expressed in Escherichia coli by ITC analysis; in short: as §1
[4] = target: T2, ATPase family AAA domain-containing protein 2 (Homo sapiens, UniProt Q6PL18); experiment: Binding affinity to N-terminal GST tagged human ATAD2 (1-20 residues) expressed in Escherichia coli by ITC analysis
T2 sequence (Q6PL18 whole entry): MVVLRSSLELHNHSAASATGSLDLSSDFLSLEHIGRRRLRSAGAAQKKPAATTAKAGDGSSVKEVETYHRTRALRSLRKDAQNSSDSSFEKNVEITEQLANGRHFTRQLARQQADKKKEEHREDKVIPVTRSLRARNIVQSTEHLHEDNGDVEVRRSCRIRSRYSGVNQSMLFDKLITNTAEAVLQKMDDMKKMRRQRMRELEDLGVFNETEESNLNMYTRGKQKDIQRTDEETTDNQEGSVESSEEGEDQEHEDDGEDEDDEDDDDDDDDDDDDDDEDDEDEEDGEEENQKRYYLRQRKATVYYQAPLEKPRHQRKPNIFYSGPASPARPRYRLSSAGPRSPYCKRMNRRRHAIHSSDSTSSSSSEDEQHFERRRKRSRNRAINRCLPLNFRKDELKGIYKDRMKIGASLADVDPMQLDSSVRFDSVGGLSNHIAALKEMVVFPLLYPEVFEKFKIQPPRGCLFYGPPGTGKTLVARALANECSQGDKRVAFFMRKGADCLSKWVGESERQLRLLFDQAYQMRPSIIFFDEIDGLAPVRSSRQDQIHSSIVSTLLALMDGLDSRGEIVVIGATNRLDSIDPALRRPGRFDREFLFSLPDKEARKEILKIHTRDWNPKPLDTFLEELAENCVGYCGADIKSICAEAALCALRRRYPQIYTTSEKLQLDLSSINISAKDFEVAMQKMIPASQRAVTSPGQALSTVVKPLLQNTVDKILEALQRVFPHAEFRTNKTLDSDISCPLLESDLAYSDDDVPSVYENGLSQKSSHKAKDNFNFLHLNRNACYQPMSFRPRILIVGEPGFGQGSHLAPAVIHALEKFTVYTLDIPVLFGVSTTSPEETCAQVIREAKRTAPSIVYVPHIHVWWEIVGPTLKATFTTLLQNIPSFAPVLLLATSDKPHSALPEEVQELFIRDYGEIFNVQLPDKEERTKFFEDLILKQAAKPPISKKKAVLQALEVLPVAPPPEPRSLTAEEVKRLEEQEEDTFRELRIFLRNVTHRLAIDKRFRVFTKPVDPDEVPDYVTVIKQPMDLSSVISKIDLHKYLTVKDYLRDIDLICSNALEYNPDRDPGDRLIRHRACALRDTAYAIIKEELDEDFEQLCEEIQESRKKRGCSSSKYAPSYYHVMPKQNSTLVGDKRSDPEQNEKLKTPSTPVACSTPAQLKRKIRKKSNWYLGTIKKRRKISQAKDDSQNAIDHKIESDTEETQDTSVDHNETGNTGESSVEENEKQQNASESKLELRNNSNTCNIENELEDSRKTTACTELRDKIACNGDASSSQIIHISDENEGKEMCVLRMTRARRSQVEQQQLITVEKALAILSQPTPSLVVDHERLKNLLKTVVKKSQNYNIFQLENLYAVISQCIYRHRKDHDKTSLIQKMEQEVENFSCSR

[5] = target: T1, ATPase family AAA domain-containing protein 2B; experiment: Binding affinity to N-terminal GST tagged human ATAD2B short form expressed in Escherichia coli by ITC analysis; in short: as §1
[6] = Binding affinity to N-terminal GST tagged human ATAD2B N1038A mutant expressed in Escherichia coli by ITC analysis; in short: as §1
[7] = target: T2, ATPase family AAA domain-containing protein 2; experiment: Binding affinity to N-terminal GST tagged human ATAD2 (1-25 residues) expressed in Escherichia coli by ITC analysis

Row | Kd ([2]; read-out: Kd) [µM] | Kd [5] | Kd [2] | Compound | Kd [1] | Kd [3] | also measured
1 | 1160 |  |  | H-SGRGKGGK(Ac)GL-OH |  |  | 
2 |  |  | Not Active | H-LGKGGAK(Ac)RHRK-OH |  |  | 
3 |  |  | Not Active | CC(=O)NCCCC[C@H](NC(=O)CN)C(=O)NCC(=O)NCC(=O)N[C@@H](CCCCN)C(=O)NCC(=O)N[C@@H](CC(C)C)C(=O)NCC(=O)N[C@@H](CCCCN)C(=O)NCC(=O)NCC(=O)N[C@@H](C)C(=O)N[C@@H](CCCCN)C(=O)N[C@@H](CCCNC(=N)N)C(=O)O |  |  | Kd [6]: Not Active
4 | 50.5 | Not Active |  | CC(=O)NCCCC[C@H](NC(=O)CNC(=O)[C@H](CC(C)C)NC(=O)CNC(=O)[C@H](CCCCN)NC(=O)CNC(=O)CNC(=O)[C@H](CCCCN)NC(=O)CN)C(=O)NCC(=O)NCC(=O)N[C@@H](C)C(=O)N[C@@H](CCCCN)C(=O)N[C@@H](CCCNC(=N)N)C(=O)O | Not Active | Not Active | Kd [7]: 2.5 µM
5 |  |  | Not Active | C[C@H](NC(=O)[C@H](CCCCN)NC(=O)CNC(=O)CNC(=O)[C@@H](NC(=O)[C@H](CO)NC(=O)[C@H](CCCCN)NC(=O)[C@@H](N)CCCNC(=N)N)[C@@H](C)O)C(=O)N1CCC[C@H]1C(=O)N[C@@H](CCCNC(=N)N)C(=O)N[C@@H](CCCCN)C(=O)N[C@@H](CCC(N)=O)C(=O)O |  |  | 
6 | 0.167 | Not Active |  | Cc1cncc(-c2ccc(N[C@@H]3CCNC[C@H]3OCC3CCS(=O)(=O)CC3)c3[nH]c(=O)c(C)cc23)c1 |  |  | 

Second part, the compound before the results:

Row | Compound | Kd ([2]; read-out: Kd) [µM] | Kd [5] | Kd [2] | Kd [1] | Kd [3] | also measured
7 | H-SGRGK(Ac)GGKGL-OH | 48 | Not Active |  | Not Active | Not Active | Kd [4]: 22 µM
8 | H-LGK(Ac)GGAK(Ac)RHRK-OH | 214 |  |  |  |  | 
9 | H-SGRGK(Ac)QGGKARA-OH | 42.5 | Not Active |  | Not Active | Not Active | 
10 | H-SGRGK(Ac)GGK(Ac)GL-OH | 28.1 | Not Active |  | Not Active | Not Active | Kd ([6]; read-out: Kd): 623 µM
11 | CC(=O)NCCCC[C@H](NC(=O)CNC(=O)CN)C(=O)NCC(=O)N[C@@H](CC(C)C)C(=O)NCC(=O)N[C@@H](CCCCNC(C)=O)C(=O)NCC(=O)NCC(=O)N[C@@H](C)C(=O)O |  |  | Not Active |  |  | 
12 | C[C@H](N)C(=O)N[C@@H](CCCNC(=N)N)C(=O)N[C@H](C(=O)N[C@@H](CCCCN)C(=O)N[C@@H](CCC(N)=O)C(=O)N[C@H](C(=O)N[C@@H](C)C(=O)N[C@@H](CCCNC(=N)N)C(=O)N[C@@H](CCCCN)C(=O)N[C@@H](CO)C(=O)N[C@H](C(=O)NCC(=O)O)[C@@H](C)O)[C@@H](C)O)[C@@H](C)O |  |  | Not Active |  |  | 
13 | CC(=O)NCCCC[C@H](NC(=O)CNC(=O)CNC(=O)[C@H](CCCCN)NC(=O)CN)C(=O)NCC(=O)N[C@@H](CC(C)C)C(=O)NCC(=O)N[C@@H](CCCCN)C(=O)NCC(=O)NCC(=O)N[C@@H](C)C(=O)N[C@@H](CCCCN)C(=O)N[C@@H](CCCNC(=N)N)C(=O)O |  |  | Not Active |  |  | 
